According to ChEMBL document CHEMBL1137943, “Synthesis and antibacterial activity of O-substituted nocathiacin I derivatives” (Bioorg Med Chem Lett, 2004):
Converted amounts (≈) assume the structure as drawn.

What was measured:
Streptococcus pneumoniae = test: Minimum concentration required to inhibit visible growth of penicillin-resistant Streptococcus pneumoniae A28272; assay type: functional
Method in brief: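 Serial microbroth dilution in 50% Mueller–Hinton/50% Todd–Hewitt medium; final inoculum about 5 × 10^5 CFU/well; incubated at 35 °C for 18 h in ambient air. MIC is the lowest drug concentration preventing visible growth.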

Staphylococcus aureus = test: Minimum concentration required to inhibit visible growth of methicillin-sensitive Staphylococcus aureus A15090; assay type: functional
Method in brief: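 Serial microbroth dilution in Mueller–Hinton medium; final inoculum about 5 × 10^5 CFU/well; incubated at 35 °C for 18 h in ambient air. MIC is the lowest drug concentration preventing visible bacterial growth.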

Enterococcus faecalis = test: Minimum concentration required to inhibit visible growth of Enterococcus faecalis A20688
[1] = Equilibrium water solubility was determined with amorphous powders at pH 8.5; assay type: ADME
Mus musculus [2] = test: Dose (iv) required against Staphylococcus aureus infected mice; assay type: functional; details: read-out: PD50
[3] = Equilibrium water solubility was determined with amorphous powders at pH 8.4; assay type: ADME
Mus musculus [4] = test: Dose (sc) required against Staphylococcus aureus infected mice; assay type: functional; details: read-out: PD50
Method in brief: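 Adult female ICR mice infected ip with 5–6 × 10^6 CFU of S. aureus A15090 in 7% hog gastric mucin. Drug in 10% DMSO/5% Tween 80/85% water given sc twice, at 1 and 4 h post-infection. Survival followed for 8 days; 10 mice per group, at least three doses. PD50 (mg/kg) by Spearman–Karber estimator.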

[5] = Equilibrium water solubility was determined with amorphous powders at pH 6.9; assay type: ADME
[6] = Equilibrium water solubility was determined with amorphous powders at pH 3; assay type: ADME
[7] = Equilibrium water solubility was determined with amorphous powders at pH 4; assay type: ADME
[8] = Equilibrium water solubility was determined with amorphous powders at pH 7.1; assay type: ADME
[9] = Equilibrium water solubility was determined with amorphous powders at pH 3.5; assay type: ADME
[10] = Equilibrium water solubility was determined with amorphous powders at pH 8.2; assay type: ADME

| Structure (SMILES) | MIC (Streptococcus pneumoniae) [µg/mL] | MIC (Staphylococcus aureus) [µg/mL] | MIC (Enterococcus faecalis) [µg/mL] | ED50 (Mus musculus [2]) [mg/kg] | also measured |
| --- | --- | --- | --- | --- | --- |
| C=C(NC(=O)c1csc(-c2nc3c(cc2OP([O-])OC)-c2nc(cs2)C(=O)NC(C(C)O)C(=O)N/C(=C(\C)OC)c2nc(cs2)C(=O)NC2c4nc(cs4)C(=O)NC(COC(=O)c4c5c6c(cccc6n4OP([O-])OC)COC(=O)C(OC4CC(C)(O)C(N(C)C)C(C)O4)C2OC5)c2nc-3cs2)n1)C(N)=O.[Na+].[Na+] (stereo not drawn) | 0.003 | 0.25 | 0.25 | 5.9 | solubility thermodynamic [1]: > 10000 µg/mL |
| C=C(NC(=O)c1csc(-c2nc3c(cc2O)-c2nc(cs2)C(=O)NC(C(C)O)C(=O)N/C(=C(\C)OC)c2nc(cs2)C(=O)NC2c4nc(cs4)C(=O)NC(COC(=O)c4c5c6c(cccc6n4OC(=O)NCCOCCOCCOCCOC)COC(=O)C(OC4CC(C)(O)C(N(C)C)C(C)O4)C2OC5)c2nc-3cs2)n1)C(N)=O (stereo not drawn) | 0.015 (≈ 0.00898 µM) | 0.125 (≈ 0.0748 µM) | 0.125 (≈ 0.0748 µM) | – | – |
| C=C(NC(=O)c1csc(-c2nc3c(cc2O)-c2nc(cs2)C(=O)NC(C(C)O)C(=O)N/C(=C(\C)OC)c2nc(cs2)C(=O)NC2c4nc(cs4)C(=O)NC(COC(=O)c4c5c6c(cccc6n4OC(=O)NC)COC(=O)C(OC4CC(C)(O)C(N(C)C)C(C)O4)C2OC5)c2nc-3cs2)n1)C(N)=O (stereo not drawn) | 0.001 (≈ 0.000669 µM) | 0.125 (≈ 0.0836 µM) | 0.06 (≈ 0.0401 µM) | – | – |
| C=C(NC(=O)c1csc(-c2nc3c(cc2OP([O-])OC)-c2nc(cs2)C(=O)NC(C(C)O)C(=O)N/C(=C(\C)OC)c2nc(cs2)C(=O)NC2c4nc(cs4)C(=O)NC(COC(=O)c4c5c6c(cccc6n4O)COC(=O)C(OC4CC(C)(O)C(N(C)C)C(C)O4)C2OC5)c2nc-3cs2)n1)C(N)=O.[Na+] (stereo not drawn) | 0.06 | 0.125 | 0.25 | 0.26 | solubility thermodynamic [3]: > 2200 µg/mL |
| C=C(NC(=O)c1csc(-c2nc3c(cc2O)-c2nc(cs2)C(=O)NC(C(C)O)C(=O)N/C(=C(\C)OC)c2nc(cs2)C(=O)NC2c4nc(cs4)C(=O)NC(COC(=O)c4c5c6c(cccc6n4OP(=O)(O)OCCCl)COC(=O)C(OC4CC(C)(O)C(N(C)C)C(C)O4)C2OC5)c2nc-3cs2)n1)C(N)=O (stereo not drawn) | 0.03 (≈ 0.019 µM) | 0.25 (≈ 0.158 µM) | 0.5 (≈ 0.316 µM) | – | ED50 (Mus musculus [4]): > 10 mg/kg; solubility thermodynamic [5]: 530 µg/mL (≈ 335 µM) |
| C=C(NC(=O)c1csc(-c2nc3c(cc2O)-c2nc(cs2)C(=O)NC(C(C)O)C(=O)N/C(=C(\C)OC)c2nc(cs2)C(=O)NC2c4nc(cs4)C(=O)NC(COC(=O)c4c5c6c(cccc6n4OC(=O)NCCCN4CCN(C)CC4)COC(=O)C(OC4CC(C)(O)C(N(C)C)C(C)O4)C2OC5)c2nc-3cs2)n1)C(N)=O (stereo not drawn) | 0.0005 (≈ 0.000308 µM) | 0.003 (≈ 0.00185 µM) | 0.003 (≈ 0.00185 µM) | – | solubility thermodynamic [6]: > 2300 µg/mL |
| C=C(NC(=O)c1csc(-c2nc3c(cc2O)-c2nc(cs2)C(=O)N[C@@H]([C@@H](C)O)C(=O)N/C(=C(\C)OC)c2nc(cs2)C(=O)N[C@@H]2c4nc(cs4)C(=O)N[C@@H](COC(=O)c4c5c6c(cccc6n4O)COC(=O)[C@@H](O[C@H]4C[C@](C)(O)[C@H](N(C)C)[C@H](C)O4)[C@H]2OC5)c2nc-3cs2)n1)C(N)=O [MJ347-81F4 A] | 0.002 (≈ 0.00139 µM) | 0.007 (≈ 0.00487 µM) | 0.03 (≈ 0.0209 µM) | 0.2 | solubility thermodynamic [7]: 340 µg/mL (≈ 237 µM) |
| C=C(NC(=O)c1csc(-c2nc3c(cc2O)-c2nc(cs2)C(=O)NC(C(C)O)C(=O)N/C(=C(\C)OC)c2nc(cs2)C(=O)NC2c4nc(cs4)C(=O)NC(COC(=O)c4c5c6c(cccc6n4OC(=O)N(C)CCO)COC(=O)C(OC4CC(C)(O)C(N(C)C)C(C)O4)C2OC5)c2nc-3cs2)n1)C(N)=O (stereo not drawn) | 0.0005 (≈ 0.000325 µM) | 0.03 (≈ 0.0195 µM) | 0.03 (≈ 0.0195 µM) | – | solubility thermodynamic [8]: 3 µg/mL (≈ 1.95 µM) |
| C=C(NC(=O)c1csc(-c2nc3c(cc2O)-c2nc(cs2)C(=O)NC(C(C)O)C(=O)N/C(=C(\C)OC)c2nc(cs2)C(=O)NC2c4nc(cs4)C(=O)NC(COC(=O)c4c5c6c(cccc6n4OC(=O)NCCCC)COC(=O)C(OC4CC(C)(O)C(N(C)C)C(C)O4)C2OC5)c2nc-3cs2)n1)C(N)=O (stereo not drawn) | 0.007 (≈ 0.00456 µM) | 0.001 (≈ 0.000651 µM) | 0.03 (≈ 0.0195 µM) | – | – |
| C=C(NC(=O)c1csc(-c2nc3c(cc2OP(=O)(O)OCCCl)-c2nc(cs2)C(=O)NC(C(C)O)C(=O)N/C(=C(\C)OC)c2nc(cs2)C(=O)NC2c4nc(cs4)C(=O)NC(COC(=O)c4c5c6c(cccc6n4OP(=O)(O)OCCCl)COC(=O)C(OC4CC(C)(O)C(N(C)C)C(C)O4)C2OC5)c2nc-3cs2)n1)C(N)=O (stereo not drawn) | 0.5 (≈ 0.29 µM) | 4 (≈ 2.32 µM) | 4 (≈ 2.32 µM) | – | – |
| C=C(NC(=O)c1csc(-c2nc3c(cc2O)-c2nc(cs2)C(=O)NC(C(C)O)C(=O)N/C(=C(\C)OC)c2nc(cs2)C(=O)NC2c4nc(cs4)C(=O)NC(COC(=O)c4c5c6c(cccc6n4OC(=O)NCCOCCOCCOCCOCCOCCO)COC(=O)C(OC4CC(C)(O)C(N(C)C)C(C)O4)C2OC5)c2nc-3cs2)n1)C(N)=O (stereo not drawn) | 0.003 (≈ 0.00172 µM) | 0.06 (≈ 0.0344 µM) | 0.06 (≈ 0.0344 µM) | – | solubility thermodynamic [9]: > 2100 µg/mL; ED50 (Mus musculus [4]): 0.78 mg/kg |
| C=C(NC(=O)c1csc(-c2nc3c(cc2O)-c2nc(cs2)C(=O)NC(C(C)O)C(=O)N/C(=C(\C)OC)c2nc(cs2)C(=O)NC2c4nc(cs4)C(=O)NC(COC(=O)c4c5c6c(cccc6n4OP([O-])OC)COC(=O)C(OC4CC(C)(O)C(N(C)C)C(C)O4)C2OC5)c2nc-3cs2)n1)C(N)=O.[Na+] (stereo not drawn) | 0.007 | 0.125 | 0.25 | 1.6 | solubility thermodynamic [10]: 5600 µg/mL |
| C=C(NC(=O)c1csc(-c2nc3c(cc2OP(=O)(O)OCCCl)-c2nc(cs2)C(=O)NC(C(C)O)C(=O)N/C(=C(\C)OC)c2nc(cs2)C(=O)NC2c4nc(cs4)C(=O)NC(COC(=O)c4c5c6c(cccc6n4O)COC(=O)C(OC4CC(C)(O)C(N(C)C)C(C)O4)C2OC5)c2nc-3cs2)n1)C(N)=O (stereo not drawn) | 0.03 (≈ 0.019 µM) | 1 (≈ 0.633 µM) | 1 (≈ 0.633 µM) | – | – |
